Compounds with a hit are over-represented: about 2.9% of the library has one in this group of screens.
SENP8 block-1 = SENP8 (human) protease inhibition | recombinant SENP8, Nedd8 substrate fluorescence | inhibition, % at 20 µM | 360,000 tested, 0.64% active | Q96LD8; in the data active = inhibition mostly above about 40%, no sharp cut-off; inactive = mostly below about 27%
Target sequence (Q96LD8 whole entry, looked up): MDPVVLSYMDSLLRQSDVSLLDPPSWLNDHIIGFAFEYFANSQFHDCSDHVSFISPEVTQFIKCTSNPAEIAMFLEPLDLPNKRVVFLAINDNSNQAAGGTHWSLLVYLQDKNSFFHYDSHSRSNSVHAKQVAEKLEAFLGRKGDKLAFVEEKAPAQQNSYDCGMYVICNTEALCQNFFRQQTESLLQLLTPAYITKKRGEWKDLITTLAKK
SENP1 FRET inh = blocks the human SENP1 SUMO protease catalytic domain. inhibition, % at 10 µM. recombinant SENP1 catalytic domain, CyPet-SUMO1-YPet FRET cleavage. 360,000 tested, 0.21% active. AID 624204;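 active = inhibition at least 30% at 10 µM, raw YFP signal under a set limit, fluorescence ratio 0.5 to 1.5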;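 also: 0% = enzyme with DMSO and 100% = no enzyme wells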
Target sequence (Q9P0U3 419-644 limits assumed): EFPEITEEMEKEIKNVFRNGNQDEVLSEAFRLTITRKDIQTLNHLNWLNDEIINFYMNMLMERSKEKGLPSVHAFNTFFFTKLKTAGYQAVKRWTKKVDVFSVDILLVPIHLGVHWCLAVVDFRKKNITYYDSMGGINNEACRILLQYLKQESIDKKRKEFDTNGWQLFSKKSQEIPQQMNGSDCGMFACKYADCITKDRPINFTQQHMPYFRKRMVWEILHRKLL
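Controls: no-enzyme wells low, DMSO-plus-enzyme wells high control. Test system: human recombinant His6-tagged SENP1 catalytic domain enzyme. Reagent: SFCypet-SUMO1-SFYpet FRET protein substrate, 25 nM final. Doses: one dose per compound, 10 µM, 0.5% DMSO. Detection: FRET, CFP and YFP emission. Timing: 50 min reaction at room temperature.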
HSP90 refold inh = blocks HSP90-mediated luciferase refolding in reticulocyte lysate; inhibition, % at 5.6 µM; Rabbit reticulocyte lysate, luciferase refolding luminescence, 3 h; 290,000 tested, 0.91% active;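 active = inhibition above the screen-wide mean plus 3 SD, computed separately per campaign, cut at about 16% in these data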;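 also: 0% = DMSO wells and 100% = 60 µM geldanamycin wells; inhibitors lower the luminescence because luciferase stays unfolded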
SENP8 block-2 = SENP8 protease inhibition; purified SENP8, Z-RLRGG-aminoluciferin cleavage, luminescence; 330,000 tested, 1.2% active; inhibition, % at 10 µM; Q96LD8; in the data active = inhibition above about 50%
SENP6 inh = blocks the human protease SENP6. AID 2599. 330,000 tested, 1.8% active. inhibition, % at 10 µM. Recombinant SENP6 catalytic domain, aminoluciferin luminescence;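 active = inhibition above about 50% at the single tested dose, limit read from the data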;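 also: plate controls were DMSO wells with enzyme for no effect and DMSO wells lacking enzyme for full effect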
SENP7 inh = SENP7 protease inhibition | Q9BQF6 | recombinant SENP7, Z-RLRGG-aminoluciferin luminescence, 40 min | inhibition, % at 5 µM | 330,000 tested, 1.5% active | AID 434973;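 active = inhibition above about 50% at the single test dose, limit read from the data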;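 also: plate controls were DMSO with enzyme for no effect and no enzyme buffer wells for full effect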
SENP1 conf = SENP1 (human) inhibition, single concentration confirmation. shares compounds with SENP1 FRET inh. recombinant SENP1, CyPet-SUMO1-YPet FRET cleavage. inhibition, % at 10 µM. 520 tested, 34% active. AID 651678; in the data active = inhibition mostly above about 35%, no sharp cut-off; inactive = mostly below about 32%;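 also: 0% = enzyme with DMSO and 100% = no enzyme control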
SENP1 kinetic = confirmation of human SENP1 SUMO protease inhibitors, kinetic; shares compounds with SENP1 FRET inh; recombinant SENP1, CyPet-SUMO1-YPet FRET kinetic cleavage; inhibition, % at 10 µM; 520 tested, 26% active; in the data active = inhibition mostly above about 32%, no sharp cut-off; inactive = mostly below about 29%;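 also: 0% = DMSO with enzyme and 100% = no enzyme substrate only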
* marks the source's active call; other numbers are inactive results; nt = no result shown.

SMILES	SENP8 block-1	SENP1 FRET inh	HSP90 refold inh	SENP8 block-2	SENP6 inh	SENP7 inh	SENP1 conf	SENP1 kinetic
Nc1ccc2c(c1)C(=O)N(CC1CCCO1)C2=O (stereo not given)	-22	62*	1	-4	-3	-19	65*	48*
COc1ccc(OC)c(C(=O)c2c(C)oc3cc([N+](=O)[O-])c(O)c([N+](=O)[O-])c23)c1	19	4	4	6	-17	6	nt	nt
Cn1c(=O)c2[nH]c(-c3ccccc3)c(O)c2n(C)c1=O	-100	60*	5	-9	-9	3	56*	54*
COc1cc(/C=C2\SC(=S)N(N3CCOCC3)C2=O)ccc1O	31	53*	2	3	-7	3	15	11
O=C1C=C(c2cccc(Cl)c2O)C[C@@H](c2ccc3c(c2)OCO3)C1	-17	50*	nt	8	-5	1	95*	77*
C/C(=N\NC(=O)c1ccncc1)c1cc2ccccc2oc1=O	-7	5	4	-8	-13	-4	nt	nt
CCc1cccc(CC)c1-n1c(SCC(=O)N2CCc3ccccc3C2)nnc1-c1cccnc1	9	37*	-2	-5	1	-7	11	14
COc1ccc(-n2c(NC(=O)c3ccc(Br)o3)c(C#N)c3nc4ccccc4nc32)cc1	nt	nt	4	nt	nt	nt	nt	nt
CCC(=O)N1CCc2cc(S(=O)(=O)N3CCN(c4cc(Cl)ccc4C)CC3)ccc21	16	2	0	4	1	-6	nt	nt
CCN1C(=O)c2cccc3c(NC(=O)c4cccc(N5C(=O)CCC5=O)c4)ccc1c23	13	58*	4	0	-6	2	44*	28
Cc1cccc(CNC(=O)c2cc(S(=O)(=O)N3CCOCC3)cn2C)c1	16	0	-4	-4	-6	6	nt	nt
CCOC(=O)c1sc(N=NC2=C(O)CC(C)(C)CC2=O)c(C(=O)OCC)c1C	30	56*	0	-9	-45	-4	30	20
COC(=O)c1cc(OC)c(OC)c(OC)c1[N+](=O)[O-]	16	1	3	-1	-15	1	nt	nt
O=[N+]([O-])c1cccc(/C=C/c2nc(C=Nc3ccccc3)c(O)o2)c1	4	33*	5	-3	-2	-7	17	18
Cc1ccc(-c2nc(N/N=C/c3cccc([N+](=O)[O-])c3)c3ccccc3n2)cc1	19	31*	1	-5	14	-3	12	13
CC(C)(CN=C1NS(=O)(=O)c2ccccc21)CNC(=O)c1ccccc1	0	0	-2	-7	-10	-6	nt	nt
O=c1[nH]ncc2c3ccccc3n(Cc3cccc(Cl)c3)c12	-18	86*	-1	-3	-3	-6	106*	62*
CC1Nc2ccc(C(=O)NC3CCCCC3)cc2NC1=O (stereo not given)	-150	41*	-2	-2	-28	10	17	16
CC(Nc1ccc(Cl)cc1)c1cc(Cl)ccc1O (stereo not given)	26	1	1	-5	-10	-8	nt	nt
CS(=O)(=O)N1CCN(c2ccc(NC(=O)c3ccc([N+](=O)[O-])o3)cc2)CC1	39	2	-1	nt	nt	nt	nt	nt
COC(=O)/C=C1\S/C(=N/NC(=O)c2ccc(OC)cc2)NC1=O	3	54*	1	2	8	-4	7	8
O=C(CSc1n[nH]c(-c2ccc(Br)cc2)n1)N1CCOCC1	10	-2	nt	-14	-11	3	nt	nt
Cc1cc(-c2ccc(S(=O)(=O)N(C)Cc3ccccc3)cc2)on1	-2	2	6	1	1	3	nt	nt
CC(=O)Nc1cc(-c2ccc(N3CCN(C)CC3)cc2)cn2c(-c3ccc(F)c(Cl)c3)cnc12	-493	42*	nt	nt	nt	nt	20	22
CC(C)C(=O)Nc1ccc(Cl)cc1-c1nc2ccccc2[nH]c1=O	-26	-3	2	1	20	-4	nt	nt
CC(=O)Nc1c(O)nc(SCc2ccccc2C#N)[nH]c1=O	14	0	-6	6	11	6	nt	nt
COc1ccc(NC(=O)c2cc(-c3sc(NC(=O)c4ccccc4)nc3C)n(-c3ccc(Br)cc3)n2)cc1	-242	-136	nt	nt	nt	nt	nt	nt
COc1cc(/C=C2/SC(=S)N(CC(=O)O)C2=O)ccc1OC(=O)c1ccco1	29	32*	1	-5	-15	-1	84*	65*
CCOc1ccc(NC(=O)c2ccc(Br)o2)c([N+](=O)[O-])c1	39	32*	2	-13	-9	42	-3	-10

Source: PubChem BioAssay (several laboratories)
